This note sets out measurements from ChEMBL document CHEMBL1128731, “Furanfurin and thiophenfurin: two novel tiazofurin analogues. Synthesis, structure, antitumor activity, and interactions with inosine monophosphate dehydrogenase” (J Med Chem, 1995).

One test concerns HL-60. The test is described as follows: Inhibitory concentration against HL-60 human promyelocytic leukemia cell lines; inactive until a maximum tested concentration of 200 uM. The format is functional, cell-based. The method, boiled down:
(§1)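 Cells in log phase plated with a range of drug concentrations (B16 5×10^3 cells/well; P388, L1210, LLC 10^4 cells/well; HL-60, K562, LoVo 2.5×10^5 cells/well). Growth read by modified MTT after 72 h drug contact at 37 °C. IC50 taken as the concentration reducing optical absorption by 50%, from Chou regression analysis. Maximum concentration tested 200 μM.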

Another test relates to P388. In words: Inhibitory concentration against P388 murine lymphocytic leukemia cell lines; Inactive until a maximum tested concentration of 200 uM. It counts as functional, cell-based, Mus musculus. The method, boiled down:
as §1

Test [1] has as its system Lewis lung carcinoma cell line. In words: Inhibitory concentration against LLC Lewis lung carcinoma cell lines; Inactive until a maximum tested concentration of 200 uM. The format is functional, cell-based, Mus musculus. The method, boiled down:
as §1

For another test, the system named is L1210. In words: Inhibitory concentration against L1210 murine lymphocytic leukemia cell lines; inactive until a maximum tested concentration of 200 uM. It counts as functional, cell-based, Mus musculus. In short, it runs like this:
as §1

In test [2] the test system is K562. In words: Formation of NAD analogue by compound at 100 uM concentration against human myelogenous leukemia K562. The format is functional. In short, it runs like this: (§2)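 K562 cells (1×10^7/10 mL) were labeled with 185 nM [2,8-3H]adenosine for 1 h at 37 °C, then given saline or analogue for 2 h. Cells were pelleted, washed with PBS and extracted in cold 10% trichloroacetic acid. Extracts were neutralized with 0.5 M tri-n-octylamine in freon and run on SAX HPLC with ammonium phosphate buffer. Results are pmol NAD analogue per 10^9 cells.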

Test [3] deals with K562. In words: Inhibitory concentration determined against K562 human myelogenous leukemia cell lines; inactive until a maximum tested concentration of 200 uM. The format is functional, cell-based. In short, it runs like this:
as §1

The subject of test [4] is K562. The test is described as follows: Formation of NAD analogue by compound at 50 uM concentration against human myelogenous leukemia K562. It counts as functional. The method, boiled down: as §2
The next test deals with LoVo. In words: Inhibitory concentration against LoVo human colon adenocarcinoma cell lines; Inactive until a maximum tested concentration of 200 uM. It counts as functional, cell-based. The method, boiled down:
as §1

For a further test, the system named is B16. In words: Inhibitory concentration against B16 melanoma cell lines; Inactive until a maximum tested concentration of 200 uM. It counts as functional, cell-based, Mus musculus. In short, it runs like this:
as §1

Consider `NC(=O)c1coc([C@@H]2O[C@H](CO)[C@@H](O)[C@H]2O)c1`, for which the IC50 entry (in the test with HL-60; in the test with P388; in test [1]; with L1210; in the test on K562 [3]; in the test on LoVo) was “Not Active” in each case. Besides, the IC50 result with B16 is given as “Not Active”. In addition, the Formation in the test on K562 [2] was 124 pmol/10^9 cells; in the test on K562 [4], 49.4 pmol/10^9 cells.
